Measured values gathered from unrelated publications.
Technique: competition with immobilised ligand
RPS6KA5 N-terminal kinase domain: Ribosomal protein S6 kinase alpha-5, N-terminal kinase domain (RPS6KA5, Homo sapiens, UniProt O75582)
RPS6KA5 C-terminal kinase domain: Ribosomal protein S6 kinase alpha-5, C-terminal kinase domain (RPS6KA5, Homo sapiens, UniProt O75582)

`C=CC(=O)N1CCC(C(=O)NCC(=O)N2CCN(c3nc(-c4cnc(N)nc4C(F)F)nc(N4CCOCC4)n3)CC2)CC1` gave a remaining binding of 100% (RPS6KA5 N-terminal kinase domain; binding; 1 µM).
`O=C(NCCCN1CCOCC1)c1ccc(Nc2ncc(Cl)c(-c3ccc(Cl)s3)n2)cc1` gave a remaining binding of 100% (RPS6KA5 N-terminal kinase domain; binding; 1 µM).
With `C[C@@H]1CCN(c2nccc(-c3cnn4ncccc34)n2)C1` the remaining binding was 70% (RPS6KA5 N-terminal kinase domain; binding; 1 µM).
For `Cc1cnc(Nc2ccc(C(=O)N3CCC(N4CCCC4)CC3)cc2)nc1-c1cc2ccccc2s1`, the remaining binding was 100% (RPS6KA5 N-terminal kinase domain; binding; 1 µM).
`O=C(NCC1CCOCC1)c1n[nH]cc1NC(=O)c1c(F)cccc1F` gave a remaining binding of 79% (RPS6KA5 N-terminal kinase domain; binding; 1 µM).
For `COc1cnc(Nc2cccc(S(N)(=O)=O)c2)nc1N1CCN(c2ccccc2)C(=O)C1`, the remaining binding was 99% (RPS6KA5 N-terminal kinase domain; binding; 1 µM).
`CN([C@@H]1CCc2c(CC(=O)O)c3cc(S(C)(=O)=O)ccc3n2C1)S(=O)(=O)c1ccc(F)cc1` has a remaining binding of 85% (RPS6KA5 N-terminal kinase domain; cell-free assay; 1 µM).
For `O=C(Nc1c[nH]nc1C(=O)NC1CCNCC1)c1cc(F)cc(F)c1`, the remaining binding was 100% (RPS6KA5 C-terminal kinase domain; binding; 1 µM).
`COc1ccnn2ncc(-c3ccnc(N(C)C)n3)c12` has a remaining binding of 100% (RPS6KA5 C-terminal kinase domain; binding; 1 µM).
`CNC(=O)[C@@H]1CC[C@@H](n2c(-c3ccc4cnccc4c3)nc3ccc(C(=O)NCc4cccc(C(N)=O)c4)cc32)C1` gave a remaining binding of 100% (RPS6KA5 C-terminal kinase domain; binding; 1 µM).
`O=C(c1ccc(Nc2nccc(-c3cc4ccccc4s3)n2)cc1)N1CCC(N2CCCC2)CC1` has a remaining binding of 86% (RPS6KA5 C-terminal kinase domain; binding; 1 µM).
For `Cc1cnn2ncc(-c3ccnc(N(C)C)n3)c2c1`, the remaining binding was 100% (RPS6KA5 N-terminal kinase domain; binding; 1 µM).
For `CC(=O)N1CCC(c2ccc(C(=O)NC3=NCCN3)cc2C(F)(F)F)CC1`, the remaining binding was 100% (RPS6KA5 N-terminal kinase domain; cell-free assay; 1 µM).
For `O=C(NCCCN1CCOCC1)c1ccc(Nc2nccc(-c3cc4ccccc4s3)n2)cc1`, the remaining binding was 100% (RPS6KA5 C-terminal kinase domain; binding; 1 µM).
`CN(C)C(=O)Cn1cc(-c2nc([C@@](C)(c3ccc(-c4cnc(N)nc4)cc3)C3CC3)no2)cn1` has a remaining binding of 92% (RPS6KA5 C-terminal kinase domain; cell-free assay; 1 µM).
`CN(C)c1nccc(-c2cnc3ncccn23)n1` gave a remaining binding of 100% (RPS6KA5 C-terminal kinase domain; binding; 1 µM).
The remaining binding of `c1cncc(-c2cccc(Nc3nccc(NC4CCCCC4)n3)c2)c1` is reported as 100% (RPS6KA5 N-terminal kinase domain; binding; 10 µM).
`N[C@H]1CCN(c2nccc(-c3cnn4ncccc34)n2)C1` has a remaining binding of 100% (RPS6KA5 N-terminal kinase domain; binding; 1 µM).
With `C[C@H](c1ccnc(Nc2nc3ccc(-c4cc(N(C)C)ncn4)cc3[nH]2)c1)N1CCN(C(=O)CC(F)(F)F)CC1` the remaining binding was 61% (RPS6KA5 C-terminal kinase domain; cell-free assay; 0.1 µM).
`F[C@@H]1CCN(c2nccc(-c3cnn4ncccc34)n2)C1` gave a remaining binding of 73% (RPS6KA5 C-terminal kinase domain; binding; 1 µM).
`CSc1cccnc1N1CCN(Cc2nc3ccccc3[nH]2)CC1` gave a remaining binding of 100% (RPS6KA5 C-terminal kinase domain; cell-free assay; 1 µM).
With `COc1cnc(Nc2cccc(S(N)(=O)=O)c2)nc1N1CCN(c2ccccc2)CC1` the remaining binding was 92% (RPS6KA5 N-terminal kinase domain; binding; 1 µM).
For `O=C(c1ccc(Nc2ncc(Cl)c(-c3ccc(Cl)s3)n2)cc1)N1CCC(N2CCCC2)CC1`, the remaining binding was 48% (RPS6KA5 C-terminal kinase domain; binding; 1 µM).
For `CCN1CCN(Cc2ccc(C(=O)Nc3ccc(C)c(Oc4ccc5c(c4)CC(=O)N5)c3)cc2C(F)(F)F)CC1`, the remaining binding was 100% (RPS6KA5 N-terminal kinase domain; binding; 1 µM).
For `O=C(c1ccc(Nc2ncc(Cl)c(-c3cc4ccccc4s3)n2)cc1)N1CCC(N2CCCC2)CC1`, the remaining binding was 54% (RPS6KA5 C-terminal kinase domain; binding; 1 µM).
`Nc1ncc2c(n1)-c1c([nH]c3ccc(C#CC4CC4)cc13)CCCC2` gave a remaining binding of 100% (RPS6KA5 C-terminal kinase domain; binding; 1 µM).
`O=C(Nc1cccnn1)N1CC(C/C=C/c2cncc(Oc3ccc(C(F)(F)F)cn3)n2)C1` gave a remaining binding of 100% (RPS6KA5 N-terminal kinase domain; cell-free assay; 1 µM).
For `C[C@@H](c1ccc(-n2cnc3c(N)ncnc32)cc1)N1CCc2nn(C)c(Cc3ccccc3)c2C1=O`, the remaining binding was 92% (RPS6KA5 C-terminal kinase domain; binding; 0.1 µM).
`Cc1noc([C@H]2C[C@@H](c3ccc(C(F)(F)F)cc3)CN(C(=O)N3CCS(=O)(=O)C3)C2)n1` gave a remaining binding of 100% (RPS6KA5 C-terminal kinase domain; cell-free assay; 1 µM).
With `CN(CCCC(F)(F)F)c1nccc(-c2cnn3ncccc23)n1` the remaining binding was 100% (RPS6KA5 C-terminal kinase domain; binding; 1 µM).
For `O=C(O)c1cc(-c2ccc(C3CCNCC3)cc2)c2ccc(-c3ccc(C(F)(F)F)cc3)cc2c1`, the remaining binding was 100% (RPS6KA5 C-terminal kinase domain; cell-free assay; 1 µM).
For `COc1ncc2cc3ccccc3nc2c1C#N`, the remaining binding was 88% (RPS6KA5 C-terminal kinase domain; cell-free assay; 5 µM).
